Experimental data from ChEMBL document CHEMBL4689842, “EUbOPEN Chemogenomics Library wave 1” (2021).
Where “and” joins values, the source holds several entries; their conditions need not be identical. Equal values may be shown once.

Tested on: U2OS
Experiment: Multiplex assay against U2OS
Format: toxicity, cell-based
Conditions: human, 1 µM, compound concentration 1 uM
How it was run: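 Live cells were stained at seeding with Hoechst33342, BioTracker Green Microtubule Cytoskeleton Dye, MitoTracker Red and Annexin V Alexa Fluor 680. Following compound addition, they were imaged on a CQ1 microscope at 37°C and 5% CO2 and gated by CellPathfinder machine learning into Hoechst high-intensity objects or normal cells, with normal cells split into healthy, pyknosed or fragmented nuclei and pyknosed cells into mitotic or apoptotic. Tubulin, mitochondrial-mass and membrane-permeability phenotypes are per cents of healthy-nucleus cells.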

Structure (SMILES): Cn1cc(C2=C(c3cn(C4CCN(Cc5ccccn5)CC4)c4ccccc34)C(=O)NC2=O)c2ccccc21 [ENZASTAURIN]
- Population Apoptotic (%) (12 h, replicate 1): 65% and 50%
- Population Fragmented Nuclei (%) (12 h, replicate 1): 20% and 9%
- Population Healthy Nuclei (%) (12 h, replicate 1): 30% and 78%
- Population Hoechst High Intensity Objects (%) (12 h, replicate 1): 4% and 5%
- Population Membrane Permeable-Phenotype (%) (12 h, replicate 1): 58%
- Population Mitotic Cells (%) (12 h, replicate 1): 34% and 50%
- Population Normal (%) (12 h, replicate 1): 95% and 94%
- Population Tubulin-Different-Phenotype (%) (12 h, replicate 1): 48%
- Total Cell Count (12 h, replicate 1): 159 and 95
- Population Apoptotic (%) (12 h, replicate 2): 76% and 37%
- Population Fragmented Nuclei (%) (12 h, replicate 2): 18% and 16%
- Population Healthy Nuclei (%) (12 h, replicate 2): 45% and 70%
- Population Hoechst High Intensity Objects (%) (12 h, replicate 2): 11% and 17%
- Population Membrane Permeable-Phenotype (%) (12 h, replicate 2): 63% and 33%
- Population Mitotic Cells (%) (12 h, replicate 2): 23% and 62%
- Population Normal (%) (12 h, replicate 2): 88% and 82%
- Population Pyknosed Nuclei (%) (12 h, replicate 2): 35% and 13%
- Population Tubulin-Different-Phenotype (%) (12 h, replicate 2): 100% and 34%
- Total Cell Count (12 h, replicate 2): 147 and 102
- Population Apoptotic (%) (24 h, replicate 1): 89% and 53%
- Population Fragmented Nuclei (%) (24 h, replicate 1): 15% and 5%
- Population Normal (%) (24 h, replicate 1): 83% and 96%
- Total Cell Count (24 h, replicate 1): 194 and 119
- Population Apoptotic (%) (24 h, replicate 2): 62%
- Population Fragmented Nuclei (%) (24 h, replicate 2): 14% and 8%
- Population Hoechst High Intensity Objects (%) (24 h, replicate 2): 14% and 10%
- Population Membrane Permeable-Phenotype (%) (24 h, replicate 2): 19%
- Population Mitotic Cells (%) (24 h, replicate 2): 37%
- Population Normal (%) (24 h, replicate 2): 85% and 89%
- Population Tubulin-Different-Phenotype (%) (24 h, replicate 2): 17%
- Total Cell Count (24 h, replicate 2): 149 and 124
